In brackets after ≈: the same amount, converted by molar mass.

In assay [1] the target is T1, Undecaprenyl-phosphate alpha-N-acetylglucosaminyl 1-phosphate transferase (Thermotoga maritima (strain ATCC 43589 / MSB8 / DSM 3109 / JCM 10099), UniProt Q9X1N5).
T1 sequence (Q9X1N5 whole entry): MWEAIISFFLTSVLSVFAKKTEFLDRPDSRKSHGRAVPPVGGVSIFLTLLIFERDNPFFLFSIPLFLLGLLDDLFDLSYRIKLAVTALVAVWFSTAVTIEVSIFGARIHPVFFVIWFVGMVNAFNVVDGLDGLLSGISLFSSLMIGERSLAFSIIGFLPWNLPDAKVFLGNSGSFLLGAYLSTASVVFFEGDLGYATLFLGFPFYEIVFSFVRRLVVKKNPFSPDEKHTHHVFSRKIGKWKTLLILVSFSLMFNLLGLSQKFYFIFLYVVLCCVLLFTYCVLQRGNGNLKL
In words: Inhibition of Thermotoga maritima WecA using radiolabeled UDP-[14C]GlcNAc as substrate after 30 mins. The procedure, abridged:
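Purified Thermotoga maritima WecA was assayed at pH 8 (100 mM Tris-HCl, 10 mM MgCl₂, 1.1 mM C₅₅-P, 0.16 mM UDP-[¹⁴C]GlcNAc, 92.7 mM Triton X-100), final concentrations. The reaction was started by enzyme, run 30 min at 65 °C and stopped at 100 °C for 1 min. C₅₅-PP-GlcNAc was separated by TLC and scanned. IC50 was relative to a no-inhibitor control, mean of triplicates.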

The target of assay [2] is T2, Phospho-N-acetylmuramoyl-pentapeptide-transferase (Bacillus subtilis (strain 168), UniProt Q03521).
T2 sequence (Q03521 whole entry): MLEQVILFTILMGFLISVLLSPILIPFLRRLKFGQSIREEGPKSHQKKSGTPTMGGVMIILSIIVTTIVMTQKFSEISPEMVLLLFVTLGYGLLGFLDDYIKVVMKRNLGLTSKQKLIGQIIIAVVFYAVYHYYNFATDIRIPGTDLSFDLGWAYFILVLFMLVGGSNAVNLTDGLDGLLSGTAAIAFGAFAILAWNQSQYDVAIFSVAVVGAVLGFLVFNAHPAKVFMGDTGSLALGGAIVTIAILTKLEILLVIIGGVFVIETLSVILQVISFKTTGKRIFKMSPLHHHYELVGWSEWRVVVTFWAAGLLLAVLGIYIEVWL
In words: Competitive inhibition of Bacillus subtilis MraY using UDP-MurNAc-pentapeptide as substrate after 30 mins by Lineweaver-Burk plot. The procedure, abridged: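 B. subtilis MraY was assayed at pH 7.5 (100 mM Tris-HCl, 40 mM MgCl₂, 250 mM NaCl, 8.4 mM N-lauroylsarcosine), started by enzyme and run 30 min at 37 °C. Initial rates were taken at 0.25–1.5 mM UDP-MurNAc-[¹⁴C]pentapeptide, fixed 1 mM C₅₅-P, and several inhibitor levels. Lipid I was separated by TLC and scanned. Ki came from Lineweaver–Burk plots assuming a ping-pong Bi Bi mechanism.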

The target in assay [3] is T2, Phospho-N-acetylmuramoyl-pentapeptide-transferase. In words: Noncompetitive inhibition of Bacillus subtilis MraY using […] as substrate after 30 mins by Lineweaver-Burk plot.
Assay [4] relates to Enterococcus faecalis. In words: Antibacterial activity against vancomycin-resistant Enterococcus faecalis SR7914 after 20 hrs by broth microdilution method. Type of assay: functional. The settings on record: SR7914, 20 h. The procedure, abridged:
(§1)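 NCCLS broth microdilution in cation-adjusted Mueller–Hinton broth. Serial 2-fold compound dilutions were inoculated with 5 × 10⁴ CFU per 0.1 mL and incubated at 35 °C for 20 h before scoring the MIC.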

In assay [5] the test system is Enterococcus faecium. In words: Antibacterial activity against vancomycin-resistant Enterococcus faecium SR7917 after 20 hrs by broth microdilution method. The settings on record: SR7917, 20 h. Type of assay: functional. The procedure, abridged: as §1
(In general: In broth dilution the organism is exposed to a series of concentrations in liquid medium.)

For assay [6], the system named is Staphylococcus aureus. In words: Antibacterial activity against methicillin-resistant Staphylococcus aureus isolate SR3637 after 20 hrs by broth microdilution method. Type of assay: functional. As to conditions: isolate SR3637, 20 h. Put shortly:
as §1

Assay [7] concerns Staphylococcus aureus. In words: Antibacterial activity against methicillin-sensitive […] Staphylococcus aureus ATCC 29213 after 20 hrs by broth microdilution method. As to conditions: ATCC 29213, 20 h. The format is functional. The procedure, abridged: as §1
Assay [8] has as its system Enterococcus faecalis. In words: Antibacterial activity against Enterococcus faecalis ATCC 29212 after 20 hrs by broth microdilution method. The settings on record: ATCC 29212, 20 h. Type of assay: functional. Put shortly: as §1
In assay [9] the test system is Enterococcus faecium. In words: Antibacterial activity against Enterococcus faecium ATCC 19434 after 20 hrs by broth microdilution method. The settings on record: ATCC 19434, 20 h. The format is functional. Put shortly:
as §1

For another assay, the system named is HepG2. In words: Cytotoxicity against human HepG2 cells after 48 hrs by WST-8 assay. The format is cell-based. As to conditions: HepG2, 48 h. Put shortly: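 HepG2 cells in DMEM with 10% FBS were seeded at 1 × 10⁴ cells/well and treated 24 h later with varying concentrations for 48 h. WST-8 reagent was then added for 1.5 h at 37 °C, and absorbance read at 450 nm. Percentage growth inhibition was calculated against untreated cells, and IC50 was derived. Tunicamycin served as positive control.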
For orientation: Formazan colour is commonly taken as a measure of viable cells.

In [1], `CC(C)C[C@H](NC(=O)[C@@H](NC(=O)N[C@H](C(=O)O)C(C)C)[C@@H]1CCN=C(N)N1)C(=O)NCCCN[C@H](C(=O)O)[C@H](O[C@@H]1O[C@H](CN)[C@@H](O)[C@H]1O)[C@H]1O[C@@H](n2ccc(=O)[nH]c2=O)[C@H](O)[C@@H]1O` [MURAMYCIN D2] returned an IC50 of 1230 µM. For the same molecule, the inhibition constant Ki in assay [2] and in assay [3] was 0.0076 µM each time.
Regarding `CCCCOc1ccc(-c2ccc(CC[C@H](NC(=O)[C@@H](NC(=O)N[C@H](C(=O)O)C(C)C)[C@@H]3CCNC(=N)N3)C(=O)NCCCN[C@H](C(=O)O)[C@H](O[C@@H]3O[C@H](CN)[C@@H](O)[C@H]3O)[C@H]3O[C@@H](n4ccc(=O)[nH]c4=O)[C@H](O)[C@@H]3O)cc2)cc1`, the MIC with Enterococcus faecalis [4] worked out at 64 µg/mL (≈ 57.5 µM); against Enterococcus faecium [5] it was 32 µg/mL (≈ 28.8 µM); with Staphylococcus aureus [6], 32 µg/mL (≈ 28.8 µM); against Staphylococcus aureus [7], 16 µg/mL (≈ 14.4 µM); against Enterococcus faecalis [8] it was 16 µg/mL (≈ 14.4 µM); in the assay on Enterococcus faecium [9], 16 µg/mL (≈ 14.4 µM). Also, in the assay on HepG2, the IC50 is > 100 µg/mL.
`CCCCCCCCCCCCCCC[C@H](NC(=O)[C@@H](NC(=O)N[C@H](C(=O)O)C(C)C)[C@@H]1CCNC(=N)N1)C(=O)NCCCN[C@H](C(=O)O)[C@H](O[C@@H]1O[C@H](CN)[C@@H](O)[C@H]1O)[C@H]1O[C@@H](n2ccc(=O)[nH]c2=O)[C@H](O)[C@@H]1O` yielded an IC50 in assay [1] of 970 µM. The Ki in assay [2] and in assay [3] was 0.247 µM each time. Moreover, the minimal inhibitory concentration (MIC) against Enterococcus faecalis [4] was 4 µg/mL (≈ 3.74 µM); in the assay with Enterococcus faecium [5], 2 µg/mL (≈ 1.87 µM); in the assay on Staphylococcus aureus [6] it was 4 µg/mL (≈ 3.74 µM); against Staphylococcus aureus [7] it was 2 µg/mL (≈ 1.87 µM); against Enterococcus faecalis [8], 4 µg/mL (≈ 3.74 µM); against Enterococcus faecium [9] it was 4 µg/mL (≈ 3.74 µM).
The molecule `CC(C)C[C@@H](NC(=O)[C@@H](NC(=O)N[C@H](C(=O)O)C(C)C)[C@@H]1CCN=C(N)N1)C(=O)NCCCN[C@H](C(=O)O)[C@H](O[C@@H]1O[C@H](CN)[C@@H](O)[C@H]1O)[C@H]1O[C@@H](n2ccc(=O)[nH]c2=O)[C@H](O)[C@@H]1O` came in with an IC50 in [1] of 1560 µM. The inhibition constant (Ki) in assay [2] and in assay [3] was 0.049 µM throughout.
On to `CC(C)[C@H](NC(=O)N[C@H](C(=O)N[C@@H](CCCCCCCc1ccc(-c2ccccc2)cc1)C(=O)NCCCN[C@H](C(=O)O)[C@H](O[C@@H]1O[C@H](CN)[C@@H](O)[C@H]1O)[C@H]1O[C@@H](n2ccc(=O)[nH]c2=O)[C@H](O)[C@@H]1O)[C@@H]1CCNC(=N)N1)C(=O)O`, for which the MIC in the assay with Enterococcus faecalis [4] turned out to be 16 µg/mL (≈ 14.4 µM); against Enterococcus faecium [5], 8 µg/mL (≈ 7.21 µM); in the assay with Staphylococcus aureus [6], 4 µg/mL (≈ 3.6 µM); with Staphylococcus aureus [7], 4 µg/mL (≈ 3.6 µM); against Enterococcus faecalis [8], 4 µg/mL (≈ 3.6 µM); against Enterococcus faecium [9], 4 µg/mL (≈ 3.6 µM). In addition, the IC50 in the assay with HepG2 is > 100 µg/mL.
For the molecule `CCCCCCOc1ccc(-c2ccc([C@@H](NC(=O)[C@@H](NC(=O)N[C@H](C(=O)O)C(C)C)[C@@H]3CCNC(=N)N3)C(=O)NCCCN[C@H](C(=O)O)[C@H](O[C@@H]3O[C@H](CN)[C@@H](O)[C@H]3O)[C@H]3O[C@@H](n4ccc(=O)[nH]c4=O)[C@H](O)[C@@H]3O)cc2)cc1`, the MIC is 16 µg/mL (≈ 14.4 µM) with Enterococcus faecalis [4]; 8 µg/mL (≈ 7.19 µM) in the assay on Enterococcus faecium [5]; 16 µg/mL (≈ 14.4 µM) in the assay with Staphylococcus aureus [6]; 16 µg/mL (≈ 14.4 µM) in the assay with Staphylococcus aureus [7]; 16 µg/mL (≈ 14.4 µM) in the assay with Enterococcus faecalis [8]; 4 µg/mL (≈ 3.6 µM) against Enterococcus faecium [9].
Regarding `CC(C)[C@H](NC(=O)N[C@H](C(=O)N[C@H](CCCCCCCc1ccc(-c2ccccc2)cc1)C(=O)NCCCN[C@H](C(=O)O)[C@H](O[C@@H]1O[C@H](CN)[C@@H](O)[C@H]1O)[C@H]1O[C@@H](n2ccc(=O)[nH]c2=O)[C@H](O)[C@@H]1O)[C@@H]1CCNC(=N)N1)C(=O)O`, the MIC came to 16 µg/mL (≈ 14.4 µM) with Enterococcus faecalis [4]; 4 µg/mL (≈ 3.6 µM) against Enterococcus faecium [5]; 16 µg/mL (≈ 14.4 µM) against Staphylococcus aureus [6]; 8 µg/mL (≈ 7.21 µM) with Staphylococcus aureus [7]; 8 µg/mL (≈ 7.21 µM) against Enterococcus faecalis [8]; 4 µg/mL (≈ 3.6 µM) against Enterococcus faecium [9].

The IC50 is the concentration that inhibits the measured activity by half. Low values mean inhibition by little substance, high ones a need for much substance. In general, Ki refers to the dissociation constant of the complex between target and ligand, obtained from inhibition or displacement. A high value points to lower affinity. One may read the MIC as the least concentration at which growth counts as inhibited. Low values mean a more susceptible organism, high ones a less susceptible organism.

The values above are taken from ChEMBL document CHEMBL1933006, “Mechanistic analysis of muraymycin analogues: a guide to the design of MraY inhibitors” (J Med Chem, 2011).
